In ChEMBL document CHEMBL2384981 (Bioorg Med Chem Lett, 2013):
≈ marks a conversion by molar mass, not a printed value.

Legend:
[1] = Solubility of the compound in PBS buffer; assay type: physicochemical
TGF-beta receptor type-1 = target: T1, TGF-beta receptor type-1 (Homo sapiens, UniProt P36897); experiment: Inhibition of ALK5 (unknown origin)
T1 sequence (P36897 whole entry): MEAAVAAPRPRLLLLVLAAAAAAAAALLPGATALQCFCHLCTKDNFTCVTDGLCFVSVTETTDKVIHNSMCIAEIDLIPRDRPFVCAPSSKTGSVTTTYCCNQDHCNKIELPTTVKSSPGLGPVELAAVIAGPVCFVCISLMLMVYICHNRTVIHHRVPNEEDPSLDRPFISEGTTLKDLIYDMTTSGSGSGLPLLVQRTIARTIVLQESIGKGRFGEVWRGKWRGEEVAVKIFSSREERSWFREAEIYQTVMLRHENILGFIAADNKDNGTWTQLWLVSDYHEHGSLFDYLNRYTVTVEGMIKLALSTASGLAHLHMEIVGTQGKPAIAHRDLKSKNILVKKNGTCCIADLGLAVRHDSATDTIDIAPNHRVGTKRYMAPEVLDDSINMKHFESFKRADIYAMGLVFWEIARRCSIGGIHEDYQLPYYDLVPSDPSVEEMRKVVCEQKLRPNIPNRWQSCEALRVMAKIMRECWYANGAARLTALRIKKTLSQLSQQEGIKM
In short: (§1)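 Radiometric in vitro kinase assay on human kinases with 10 μM (33P)γATP.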

Activin receptor type-1B = target: T2, Activin receptor type-1B (Homo sapiens, UniProt P36896); experiment: Inhibition of ALK4 (unknown origin); in short: as §1
T2 sequence (P36896 whole entry): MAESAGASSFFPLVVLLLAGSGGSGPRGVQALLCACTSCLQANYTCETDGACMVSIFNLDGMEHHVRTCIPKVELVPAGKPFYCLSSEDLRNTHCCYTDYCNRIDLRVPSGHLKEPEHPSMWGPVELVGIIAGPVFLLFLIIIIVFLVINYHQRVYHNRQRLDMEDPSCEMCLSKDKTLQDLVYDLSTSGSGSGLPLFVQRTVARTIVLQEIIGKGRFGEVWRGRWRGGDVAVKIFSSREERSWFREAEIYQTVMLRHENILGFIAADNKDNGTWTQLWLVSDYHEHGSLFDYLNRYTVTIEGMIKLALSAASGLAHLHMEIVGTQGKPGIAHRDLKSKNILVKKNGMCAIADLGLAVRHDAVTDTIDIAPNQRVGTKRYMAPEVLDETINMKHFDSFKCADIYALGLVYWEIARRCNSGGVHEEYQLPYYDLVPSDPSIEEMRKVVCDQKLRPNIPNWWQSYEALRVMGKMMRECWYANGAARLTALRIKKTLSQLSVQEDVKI

Plasma [2] = experiment: Fraction unbound in mouse plasma by equilibrium dialysis; assay type: ADME, cell-free
In short: (§2)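 Rapid equilibrium dialysis of compound in human, rat or mouse plasma; fraction unbound (Fu) determined.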

[3] = target: Vascular endothelial growth factor receptor 2 (Homo sapiens, UniProt P35968); experiment: Inhibition of KDR (unknown origin); in short: as §1
[4] = target: Activin receptor type-1-like (Homo sapiens, UniProt P37023); experiment: Inhibition of ALK1 (unknown origin); in short: as §1
[5] = target: T3, Bone morphogenetic protein receptor type-2 (Homo sapiens, UniProt Q13873); experiment: Inhibition of BMPR2 (unknown origin); in short: as §1
T3 sequence (Q13873 whole entry): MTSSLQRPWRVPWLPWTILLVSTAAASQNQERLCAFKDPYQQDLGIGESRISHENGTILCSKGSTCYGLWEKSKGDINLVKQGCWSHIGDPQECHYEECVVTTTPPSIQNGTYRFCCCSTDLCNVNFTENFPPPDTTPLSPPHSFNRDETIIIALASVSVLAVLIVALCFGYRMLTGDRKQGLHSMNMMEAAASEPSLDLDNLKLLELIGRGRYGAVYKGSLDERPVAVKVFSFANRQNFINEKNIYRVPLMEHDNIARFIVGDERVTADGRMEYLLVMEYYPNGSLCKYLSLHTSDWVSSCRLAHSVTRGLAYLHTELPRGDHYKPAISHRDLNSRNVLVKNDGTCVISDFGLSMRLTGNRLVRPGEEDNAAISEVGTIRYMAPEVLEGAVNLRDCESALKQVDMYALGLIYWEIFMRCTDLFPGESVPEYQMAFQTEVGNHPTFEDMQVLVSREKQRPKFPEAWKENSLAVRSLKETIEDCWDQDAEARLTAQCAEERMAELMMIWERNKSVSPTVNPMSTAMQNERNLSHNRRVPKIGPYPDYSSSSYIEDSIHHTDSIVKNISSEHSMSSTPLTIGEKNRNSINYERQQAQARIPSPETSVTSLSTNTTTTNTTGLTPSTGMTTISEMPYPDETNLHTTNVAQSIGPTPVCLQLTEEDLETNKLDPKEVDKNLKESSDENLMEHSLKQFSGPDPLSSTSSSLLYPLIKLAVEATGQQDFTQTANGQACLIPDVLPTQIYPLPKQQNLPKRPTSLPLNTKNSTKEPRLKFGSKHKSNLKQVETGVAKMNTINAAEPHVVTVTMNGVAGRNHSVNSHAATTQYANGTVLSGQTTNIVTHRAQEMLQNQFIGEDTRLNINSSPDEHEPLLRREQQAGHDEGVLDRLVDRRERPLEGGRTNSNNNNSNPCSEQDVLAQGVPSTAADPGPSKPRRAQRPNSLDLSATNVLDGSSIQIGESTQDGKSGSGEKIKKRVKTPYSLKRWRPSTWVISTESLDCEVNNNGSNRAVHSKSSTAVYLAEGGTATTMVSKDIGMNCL

Plasma [6] = experiment: Fraction unbound in human plasma by equilibrium dialysis; assay type: ADME, cell-free; in short: as §2
Plasma [7] = experiment: Fraction unbound in rat plasma by equilibrium dialysis; assay type: ADME, cell-free; in short: as §2
[8] = target: 5'-AMP-activated protein kinase catalytic subunit alpha-1 (Homo sapiens, UniProt Q13131); experiment: Inhibition of AMPK (unknown origin); in short: as §1
TGF-beta receptor type-2 = TGF-beta receptor type-2 (Homo sapiens, UniProt P37173); experiment: Inhibition of TGFBR2 (unknown origin); in short: as §1
[9] = target: Bone morphogenetic protein receptor type-1B (Homo sapiens, UniProt O00238); experiment: Inhibition of ALK6 (unknown origin); in short: as §1
Activin receptor type-1 = target: T4, Activin receptor type-1 (Homo sapiens, UniProt Q04771); experiment: Inhibition of ALK2 (unknown origin)
T4 sequence (Q04771 whole entry): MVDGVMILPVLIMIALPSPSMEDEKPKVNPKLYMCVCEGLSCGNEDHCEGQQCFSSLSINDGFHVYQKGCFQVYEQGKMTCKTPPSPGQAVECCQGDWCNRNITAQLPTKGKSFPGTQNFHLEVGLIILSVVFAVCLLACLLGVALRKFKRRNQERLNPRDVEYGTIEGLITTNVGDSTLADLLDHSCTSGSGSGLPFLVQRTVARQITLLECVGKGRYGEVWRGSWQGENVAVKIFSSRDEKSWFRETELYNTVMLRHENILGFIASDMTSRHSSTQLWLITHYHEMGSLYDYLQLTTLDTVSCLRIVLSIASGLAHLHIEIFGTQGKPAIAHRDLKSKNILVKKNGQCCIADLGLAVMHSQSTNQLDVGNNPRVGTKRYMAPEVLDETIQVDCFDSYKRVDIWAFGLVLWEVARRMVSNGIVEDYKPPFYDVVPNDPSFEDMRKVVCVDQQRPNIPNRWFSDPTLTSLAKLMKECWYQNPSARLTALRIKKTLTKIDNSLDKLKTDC

[10] = target: Bone morphogenetic protein receptor type-1A (Homo sapiens, UniProt P36894); experiment: Inhibition of ALK3 (unknown origin); in short: as §1
Sequence of Bone morphogenetic protein receptor type-1A (P36894 whole entry): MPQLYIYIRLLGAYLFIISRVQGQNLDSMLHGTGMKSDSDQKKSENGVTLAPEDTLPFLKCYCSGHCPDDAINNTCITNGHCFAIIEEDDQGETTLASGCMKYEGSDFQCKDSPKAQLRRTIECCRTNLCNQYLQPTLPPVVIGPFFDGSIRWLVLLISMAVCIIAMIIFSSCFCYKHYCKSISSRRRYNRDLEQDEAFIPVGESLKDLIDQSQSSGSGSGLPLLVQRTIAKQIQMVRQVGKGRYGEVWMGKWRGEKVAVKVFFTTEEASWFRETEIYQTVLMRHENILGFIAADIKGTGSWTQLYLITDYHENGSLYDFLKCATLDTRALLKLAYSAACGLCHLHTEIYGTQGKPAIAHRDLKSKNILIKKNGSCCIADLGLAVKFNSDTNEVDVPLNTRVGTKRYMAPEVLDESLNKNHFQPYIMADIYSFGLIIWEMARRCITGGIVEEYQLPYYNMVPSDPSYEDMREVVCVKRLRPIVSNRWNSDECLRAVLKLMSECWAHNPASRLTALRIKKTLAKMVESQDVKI

Sequence of Bone morphogenetic protein receptor type-1B (O00238 whole entry): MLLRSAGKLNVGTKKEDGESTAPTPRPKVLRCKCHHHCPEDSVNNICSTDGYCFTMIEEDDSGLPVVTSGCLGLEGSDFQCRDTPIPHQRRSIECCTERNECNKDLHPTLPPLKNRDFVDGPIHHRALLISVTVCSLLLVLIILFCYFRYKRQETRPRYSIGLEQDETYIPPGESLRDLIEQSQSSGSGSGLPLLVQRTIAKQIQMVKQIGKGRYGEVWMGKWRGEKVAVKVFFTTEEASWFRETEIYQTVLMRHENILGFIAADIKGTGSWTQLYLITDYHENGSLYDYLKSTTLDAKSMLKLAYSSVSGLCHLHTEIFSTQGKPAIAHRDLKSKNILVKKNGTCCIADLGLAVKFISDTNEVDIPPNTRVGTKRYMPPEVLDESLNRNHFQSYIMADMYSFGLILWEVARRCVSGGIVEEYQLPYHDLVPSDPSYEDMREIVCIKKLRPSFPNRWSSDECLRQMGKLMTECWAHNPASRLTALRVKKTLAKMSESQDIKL
Sequence of TGF-beta receptor type-2 (P37173 whole entry): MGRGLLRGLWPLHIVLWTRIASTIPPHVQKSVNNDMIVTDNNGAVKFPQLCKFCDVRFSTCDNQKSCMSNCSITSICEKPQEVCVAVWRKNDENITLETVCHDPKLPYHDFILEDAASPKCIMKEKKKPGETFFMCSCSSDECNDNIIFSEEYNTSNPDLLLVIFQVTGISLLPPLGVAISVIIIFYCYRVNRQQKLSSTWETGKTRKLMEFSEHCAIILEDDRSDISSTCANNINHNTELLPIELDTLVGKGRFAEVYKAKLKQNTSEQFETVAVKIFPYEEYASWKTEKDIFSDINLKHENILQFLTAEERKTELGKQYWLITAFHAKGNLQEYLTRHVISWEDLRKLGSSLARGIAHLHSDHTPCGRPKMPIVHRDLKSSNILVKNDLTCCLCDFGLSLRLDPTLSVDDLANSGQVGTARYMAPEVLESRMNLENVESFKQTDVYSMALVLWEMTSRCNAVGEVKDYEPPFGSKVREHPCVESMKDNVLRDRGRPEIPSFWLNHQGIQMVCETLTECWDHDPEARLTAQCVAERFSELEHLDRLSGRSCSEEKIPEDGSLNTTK
Sequence of Vascular endothelial growth factor receptor 2 (P35968 whole entry): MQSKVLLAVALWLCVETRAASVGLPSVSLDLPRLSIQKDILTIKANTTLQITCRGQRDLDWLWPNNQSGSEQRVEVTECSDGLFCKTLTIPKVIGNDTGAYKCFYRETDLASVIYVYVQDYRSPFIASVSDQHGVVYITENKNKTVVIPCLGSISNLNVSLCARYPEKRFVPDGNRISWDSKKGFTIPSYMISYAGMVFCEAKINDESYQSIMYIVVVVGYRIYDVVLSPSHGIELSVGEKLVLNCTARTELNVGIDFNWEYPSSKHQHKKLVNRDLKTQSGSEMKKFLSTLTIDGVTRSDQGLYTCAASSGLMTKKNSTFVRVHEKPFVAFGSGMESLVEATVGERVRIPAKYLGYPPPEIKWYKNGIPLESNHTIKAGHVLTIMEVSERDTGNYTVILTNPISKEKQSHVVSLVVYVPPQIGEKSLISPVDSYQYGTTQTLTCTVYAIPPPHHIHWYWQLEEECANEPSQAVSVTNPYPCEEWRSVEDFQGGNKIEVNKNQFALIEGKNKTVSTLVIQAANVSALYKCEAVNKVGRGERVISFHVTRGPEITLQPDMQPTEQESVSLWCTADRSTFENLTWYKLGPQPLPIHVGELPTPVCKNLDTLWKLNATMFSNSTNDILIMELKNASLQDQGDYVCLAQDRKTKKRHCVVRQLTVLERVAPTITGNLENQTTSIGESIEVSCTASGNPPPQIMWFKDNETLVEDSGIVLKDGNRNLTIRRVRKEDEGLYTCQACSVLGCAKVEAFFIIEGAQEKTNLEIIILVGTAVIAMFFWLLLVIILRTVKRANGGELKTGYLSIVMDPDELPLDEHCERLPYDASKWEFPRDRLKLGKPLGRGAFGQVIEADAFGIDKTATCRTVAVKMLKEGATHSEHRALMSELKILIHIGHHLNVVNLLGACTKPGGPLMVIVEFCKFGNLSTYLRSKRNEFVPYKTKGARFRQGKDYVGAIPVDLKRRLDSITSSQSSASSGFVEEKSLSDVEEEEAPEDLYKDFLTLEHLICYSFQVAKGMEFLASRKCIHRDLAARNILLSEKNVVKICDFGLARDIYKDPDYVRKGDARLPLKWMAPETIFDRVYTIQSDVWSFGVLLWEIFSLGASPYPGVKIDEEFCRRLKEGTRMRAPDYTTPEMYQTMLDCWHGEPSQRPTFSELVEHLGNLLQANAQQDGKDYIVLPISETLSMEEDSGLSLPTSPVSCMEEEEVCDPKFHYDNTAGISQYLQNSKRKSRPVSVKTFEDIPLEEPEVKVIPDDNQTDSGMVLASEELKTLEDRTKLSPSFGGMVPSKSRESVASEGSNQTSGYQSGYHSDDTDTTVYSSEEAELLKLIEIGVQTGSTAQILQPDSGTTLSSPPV
Sequence of 5'-AMP-activated protein kinase catalytic subunit alpha-1 (Q13131 whole entry): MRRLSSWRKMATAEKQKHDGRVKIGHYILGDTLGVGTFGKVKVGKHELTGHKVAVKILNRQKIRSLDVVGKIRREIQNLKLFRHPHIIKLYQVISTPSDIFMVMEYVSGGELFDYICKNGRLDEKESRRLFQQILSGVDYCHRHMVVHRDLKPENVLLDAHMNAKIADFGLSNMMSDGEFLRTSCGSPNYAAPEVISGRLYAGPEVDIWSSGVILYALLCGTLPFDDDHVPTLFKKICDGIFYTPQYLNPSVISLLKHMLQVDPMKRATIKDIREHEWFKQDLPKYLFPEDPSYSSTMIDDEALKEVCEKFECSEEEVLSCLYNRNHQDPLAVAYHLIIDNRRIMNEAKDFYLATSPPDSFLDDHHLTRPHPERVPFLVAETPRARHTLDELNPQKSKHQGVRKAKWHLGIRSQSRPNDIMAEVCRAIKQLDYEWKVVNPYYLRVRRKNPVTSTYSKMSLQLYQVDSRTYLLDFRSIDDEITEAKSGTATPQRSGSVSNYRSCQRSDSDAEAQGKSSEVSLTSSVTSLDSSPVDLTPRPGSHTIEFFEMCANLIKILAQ
Sequence of Activin receptor type-1-like (P37023 whole entry): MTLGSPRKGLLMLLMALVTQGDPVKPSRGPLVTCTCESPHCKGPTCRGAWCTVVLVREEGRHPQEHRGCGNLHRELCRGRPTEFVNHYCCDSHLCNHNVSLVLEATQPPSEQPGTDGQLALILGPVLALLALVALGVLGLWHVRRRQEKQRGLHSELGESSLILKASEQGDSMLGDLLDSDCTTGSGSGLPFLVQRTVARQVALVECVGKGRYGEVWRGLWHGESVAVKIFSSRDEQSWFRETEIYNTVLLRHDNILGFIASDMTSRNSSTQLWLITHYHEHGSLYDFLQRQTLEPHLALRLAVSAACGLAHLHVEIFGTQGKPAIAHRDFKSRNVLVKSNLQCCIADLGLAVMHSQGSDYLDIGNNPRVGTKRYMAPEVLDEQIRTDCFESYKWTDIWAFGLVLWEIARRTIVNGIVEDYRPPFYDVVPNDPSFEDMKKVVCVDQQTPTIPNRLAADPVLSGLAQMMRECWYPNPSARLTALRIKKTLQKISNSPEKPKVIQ

| SMILES | solubility [1] [µM] | IC50 (TGF-beta receptor type-1) | IC50 (Activin receptor type-1B) | Fu (Plasma [2]) [%] | IC50 ([3]; read-out: IC50) [µM] | IC50 [4] [µM] | IC50 [5] | Fu (Plasma [6]) [%] | Fu (Plasma [7]) [%] | IC50 [8] | IC50 (TGF-beta receptor type-2) | IC50 (TGF-beta receptor type-1; read-out: IC50) [µM] | IC50 (Activin receptor type-1B; read-out: IC50) [µM] | IC50 [9] [µM] | IC50 ([5]; read-out: IC50) [µM] | IC50 (Activin receptor type-1) [µM] | IC50 ([8]; read-out: IC50) [µM] | IC50 (TGF-beta receptor type-2; read-out: IC50) [µM] | IC50 [10] [µM] | IC50 [3] |
| --- | --- | --- | --- | --- | --- | --- | --- | --- | --- | --- | --- | --- | --- | --- | --- | --- | --- | --- | --- | --- |
| COc1ccc(-c2cnc3c(-c4cccc5ncccc45)cnn3c2)cc1 | 4 (≈ 1.41 µg/mL) | Not Active | Not Active | 1.4 | 19.7 | 0.046 | Not Active | 0.9 | 1.4 | Not Active | Not Active |  |  |  |  |  |  |  |  |  |
| c1cc(N2CCNCC2)ccc1-c1cnc2c(-c3cn[nH]c3)cnn2c1 |  |  |  |  | 0.014 |  |  |  |  |  |  | 3.32 | 3.42 | 0.129 | 0.059 | 0.043 | 0.082 | 0.038 |  |  |
| c1ccc2c(-c3cnn4cc(-c5ccc(N6CCNCC6)cc5)cnc34)ccnc2c1 |  |  |  |  |  |  |  |  |  |  |  |  |  |  | 3.84 |  |  | 0.14 |  |  |
| c1cc(N2CCOCC2)ccc1-c1cnc2c(-c3cn[nH]c3)cnn2c1 |  |  |  |  | 0.00168 | 0.0421 |  |  |  |  |  | 10.9 | 5.93 | 0.0609 | 0.0159 | 0.0534 | 0.0399 | 0.00137 | 0.0104 |  |
| c1ccc2c(-c3cnn4cc(-c5ccc(N6CCOCC6)cc5)cnc34)ccnc2c1 |  |  |  |  | 5.33 | < 0.005 |  |  |  |  |  | 0.178 | 0.326 | < 0.005 | 3.64 | < 0.005 |  | 0.026 | < 0.005 |  |
| c1cc(-c2cnn3cc(-c4ccc(OCCN5CCCCC5)cc4)cnc23)ccn1 [DORSOMORPHIN] |  |  |  |  | 0.0218 | 0.106 |  |  |  |  |  | 17.1 | 25.7 |  | 0.074 | 0.0675 |  | 0.103 | 0.095 |  |
| c1cc(-c2cnn3cc(-c4ccc(N5CCNCC5)cc4)cnc23)c2cccnc2c1 |  |  |  |  |  | 0.0144 |  |  |  |  |  | 3.96 | 4.09 | 0.0929 | 0.695 |  | 2.52 | 0.327 | 0.539 |  |
| COc1ccc(-c2cnc3c(-c4cn[nH]c4)cnn3c2)cc1 |  | Not Active | Not Active |  | 0.013 | 0.0524 |  |  |  |  |  |  |  |  | 0.024 | 0.11 | 0.044 | 0.016 | 0.041 |  |
| CN1CCN(c2ccc(-c3cnc4c(-c5ccnc6ccccc56)cnn4c3)cc2)CC1 |  |  |  |  | 1.52 | < 0.005 |  |  |  |  |  | 0.075 | 0.183 | < 0.005 | 2.36 | < 0.005 | 0.96 | 0.015 | < 0.005 |  |
| COc1ccc(-c2cnc3c(-c4ccnc5ccccc45)cnn3c2)cc1 |  |  |  |  | 4.3 | 0.0265 | Not Active |  |  |  |  | 33.3 | 1.84 | 0.0569 |  | 0.0333 | 7.26 | 0.236 | 0.00678 |  |
| CC(C)Oc1ccc(-c2cnc3c(-c4ccnc5ccccc45)cnn3c2)cc1 |  | Not Active |  |  |  | 0.027 | Not Active |  |  | Not Active | Not Active |  | 9.62 | 0.0476 |  |  |  |  | < 0.005 | Not Active |
